Measurements reported in ChEMBL document CHEMBL1134399 (J Med Chem, 2001).
Blank lines part the entries; values can stand above or below the compound they belong to. Where a SMILES comes first, the peptide text is derived from it. Bridges are numbered along the chain shown (N, C = ends). [ ]: non-standard residue; d: D form. Phe(4-CF3) = N[C@@H](Cc1ccc(C(F)(F)F)cc1)C(=O)O; 2Nal = N[C@@H](Cc1ccc2ccccc2c1)C(=O)O; 3Pal = N[C@@H](Cc1cccnc1)C(=O)O; NMeK = CN[C@@H](CCCCN)C(=O)O

Tests used:
Somatostatin receptor = assay: Antagonism of in vitro SRIF inhibition of GH release from rat pituitary cells in culture; type: functional, cell-based; conditions: pituitary gland cell
In short: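 Dispersed anterior pituitary cells from adult male rats, cultured 4–5 days at 37 °C. Six doses per plate, triplicate wells. GH measured by double antibody RIA. Antagonist IC50 versus SRIF is the mean ± SEM of n dose-response curves.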

[1] = biological target: Somatostatin receptor type 1 (Homo sapiens, UniProt P30872); assay: Ability to displace [125 I]labelled Tyr11-somatostatin from human hsst-1 receptor expressed on CHO cells; type: cell-based
Sequence of Somatostatin receptor type 1 (P30872 whole entry): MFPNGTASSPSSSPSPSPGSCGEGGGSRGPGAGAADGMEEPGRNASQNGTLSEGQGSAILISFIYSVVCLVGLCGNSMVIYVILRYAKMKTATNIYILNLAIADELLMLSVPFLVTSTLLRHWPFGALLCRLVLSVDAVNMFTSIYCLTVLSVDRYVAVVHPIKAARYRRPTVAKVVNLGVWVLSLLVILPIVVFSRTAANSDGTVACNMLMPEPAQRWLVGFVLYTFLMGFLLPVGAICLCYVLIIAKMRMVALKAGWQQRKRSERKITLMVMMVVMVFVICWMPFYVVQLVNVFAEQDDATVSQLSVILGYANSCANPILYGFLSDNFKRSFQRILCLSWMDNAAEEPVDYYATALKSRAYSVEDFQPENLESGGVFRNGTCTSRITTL
In short: (§1)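 Membranes from stably transfected CHO-K1 clones, prepared in ice-cold 50 mM Tris-HCl and resuspended in 10 mM Tris-HCl. Stopped by filtration through PEI-soaked GF/C filters. Nonspecific binding taken with 1.0 μM SRIF. Ki ± SEM from concentration-dependent displacement.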

[2] = biological target: Somatostatin receptor type 4 (Homo sapiens, UniProt P31391); assay: Ability to displace [125 I]labelled Tyr11-somatostatin from human hsst-4 receptor expressed on CHO cells; type: cell-based; in short: as §1
Sequence of Somatostatin receptor type 4 (P31391 whole entry): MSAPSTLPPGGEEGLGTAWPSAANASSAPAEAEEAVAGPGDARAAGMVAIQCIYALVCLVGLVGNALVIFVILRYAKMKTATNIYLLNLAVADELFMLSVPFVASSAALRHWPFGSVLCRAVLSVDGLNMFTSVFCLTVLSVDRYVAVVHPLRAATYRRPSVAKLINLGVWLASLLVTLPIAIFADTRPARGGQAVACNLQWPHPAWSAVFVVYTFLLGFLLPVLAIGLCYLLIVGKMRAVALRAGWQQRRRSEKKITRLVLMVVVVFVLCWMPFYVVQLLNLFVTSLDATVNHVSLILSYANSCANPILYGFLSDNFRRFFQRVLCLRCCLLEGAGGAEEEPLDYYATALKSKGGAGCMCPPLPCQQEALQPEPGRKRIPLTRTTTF

[3] = biological target: Somatostatin receptor type 2 (Homo sapiens, UniProt P30874); assay: Ability to displace [125 I]labelled Tyr11-somatostatin from human hsst-2 receptor expressed on CHO cells; type: cell-based
Sequence of Somatostatin receptor type 2 (P30874 whole entry): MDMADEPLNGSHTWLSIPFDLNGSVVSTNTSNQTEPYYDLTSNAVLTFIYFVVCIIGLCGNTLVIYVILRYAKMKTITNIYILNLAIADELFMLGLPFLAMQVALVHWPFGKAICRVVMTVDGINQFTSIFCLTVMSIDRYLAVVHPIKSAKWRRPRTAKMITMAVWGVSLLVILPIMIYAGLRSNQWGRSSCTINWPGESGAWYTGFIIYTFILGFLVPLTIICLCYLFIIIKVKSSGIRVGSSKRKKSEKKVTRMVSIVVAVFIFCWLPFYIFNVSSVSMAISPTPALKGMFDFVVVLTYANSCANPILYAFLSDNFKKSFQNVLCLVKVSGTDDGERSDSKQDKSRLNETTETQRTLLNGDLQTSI

[4] = biological target: Somatostatin receptor type 3 (Homo sapiens, UniProt P32745); assay: Ability to displace [125 I]labelled Tyr11-somatostatin from human hsst-3 receptor expressed on CHO cells; type: cell-based; in short: as §1
Sequence of Somatostatin receptor type 3 (P32745 whole entry): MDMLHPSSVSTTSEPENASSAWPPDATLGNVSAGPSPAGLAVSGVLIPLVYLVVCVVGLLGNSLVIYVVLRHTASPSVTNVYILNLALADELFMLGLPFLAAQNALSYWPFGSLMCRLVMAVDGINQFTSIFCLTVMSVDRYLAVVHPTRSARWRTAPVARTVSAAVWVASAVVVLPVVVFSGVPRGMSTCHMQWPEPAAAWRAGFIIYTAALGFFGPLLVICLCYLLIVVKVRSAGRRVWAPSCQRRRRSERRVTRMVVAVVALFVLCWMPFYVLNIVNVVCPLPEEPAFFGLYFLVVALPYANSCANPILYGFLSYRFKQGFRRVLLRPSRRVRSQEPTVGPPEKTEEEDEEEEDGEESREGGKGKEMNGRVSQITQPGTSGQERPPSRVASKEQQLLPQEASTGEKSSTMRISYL

[5] = biological target: Somatostatin receptor type 5 (Homo sapiens, UniProt P35346); assay: Ability to displace [125 I]labelled Tyr11-somatostatin from human hsst-5 receptor expressed on CHO cells; type: cell-based; in short: as §1
Sequence of Somatostatin receptor type 5 (P35346 whole entry): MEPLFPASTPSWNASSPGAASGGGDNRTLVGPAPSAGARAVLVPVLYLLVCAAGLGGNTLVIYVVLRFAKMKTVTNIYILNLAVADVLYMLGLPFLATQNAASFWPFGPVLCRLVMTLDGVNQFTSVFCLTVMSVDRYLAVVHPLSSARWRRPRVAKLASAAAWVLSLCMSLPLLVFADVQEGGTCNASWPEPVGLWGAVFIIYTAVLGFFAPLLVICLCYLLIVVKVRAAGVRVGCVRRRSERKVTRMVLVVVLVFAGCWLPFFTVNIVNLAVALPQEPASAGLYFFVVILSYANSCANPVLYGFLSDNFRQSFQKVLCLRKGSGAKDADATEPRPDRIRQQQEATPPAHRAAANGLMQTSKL

IC50 (Somatostatin receptor): 0.0078 µM
SMILES: CN[C@@H](Cc1ccc(Cl)cc1)C(=O)N[C@H]1CSSC[C@H](C(=O)N[C@@H](Cc2ccc3ccccc3c2)C(N)=O)NC(=O)[C@@H]([C@H](C)O)NC(=O)[C@H](CCCCN)NC(=O)[C@@H](Cc2c[nH]c3ccccc23)NC(=O)[C@H](Cc2cccnc2)NC1=O

Ki [1]: > 1 µM
Ki [2]: 1.25 µM
Ki [3]: 0.0113 µM
Ki [4]: 0.0402 µM
SMILES: C[C@@H](O)[C@@H]1NC(=O)[C@H](CCCCN)N(C)C(=O)[C@@H](Cc2c[nH]c3ccccc23)NC(=O)[C@H](Cc2cccnc2)NC(=O)[C@H](NC(=O)[C@@H](N)Cc2ccc(C(F)(F)F)cc2)CSSC[C@@H](C(=O)N[C@@H](Cc2ccc3ccccc3c2)C(N)=O)NC1=O (H-[Phe(4-CF3)][dC][3Pal][dW][NMeK]TC[2Nal]-NH2; disulfide 2-7)

Ki ([1]; cho): > 1 µM
Ki ([2]; cho): > 1 µM
Ki [5]: > 1 µM
Ki ([3]; cho): 0.317 µM
Ki ([4]; cho): 0.0236 µM
SMILES: C[C@@H](O)[C@@H]1NC(=O)[C@H](CCN)NC(=O)[C@@H](Cc2c[nH]c3ccccc23)NC(=O)[C@H](Cc2cccnc2)NC(=O)[C@H](NC(=O)[C@@H](N)Cc2ccc(Cl)cc2)CSSC[C@@H](C(=O)N[C@@H](Cc2ccc3ccccc3c2)C(N)=O)NC1=O

IC50 (Somatostatin receptor): 0.0025 µM
SMILES: C[C@H](O)[C@H]1NC(=O)[C@H](CCCCN)N(C)C(=O)[C@@H](Cc2c[nH]c3ccccc23)N(C)C(=O)[C@H](Cc2cccnc2)NC(=O)[C@@H](NC(=O)[C@@H](N)Cc2ccc(Cl)cc2)CSSC[C@H](C(=O)N[C@@H](Cc2ccc3ccccc3c2)C(N)=O)NC1=O
